# Calls of active or inactive are those of the source. The calls are words filed in the database; no cut-off is given here.
# Tests used:
# MV4-11 [1] = experiment: Cytotoxicity against human MV4-11 cells assessed as reduction in cell viability at 0.015 to 100 uM incubated for 24 hrs by celltiter-glo assay; format: functional; conditions: dose 0.015-100 µM
# Summary of the method: (§1)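 MV4;11 cells (WT or CASP1−/−), grown in RPMI 1640 with 10% FBS at 37 °C, 5% CO2, plated 2000 cells/well, dosed by pintool across 100 μM to 15.2 nM in three-fold steps for 24 h. Viability by CellTiter-Glo luminescence after 2 min shaking and 10 min at 25 °C. IC50 as mean ± SEM of three biological replicates.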
# MV4-11 [2] = experiment: Cytotoxicity against CASP1 knockout human MV4-11 cells assessed as reduction in cell viability at 0.015 to 100 uM incubated for 24 hrs by celltiter-glo assay; format: functional; conditions: dose 0.015-100 µM; summary of the method: as §1
# [3] = Drug metabolism in human MV4-11 cell culture supernatant assessed as (S)-1-((2S,3R)-3-amino-2-hydroxy-5-methylhexanoyl)pyrrolidine-2-carboxylic acid formation measured within 30 mins by LC-MS analysis; format: ADME, cell-based; conditions: mv4-11, 0.5 h
# OCI-AML2 = experiment: Induction of cell death in human OCI-AML2 cells assessed as increase in PI uptake at 6.25 uM incubated for 6 hrs by PI staining based fluorescence analysis; format: functional
# Summary of the method: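 PI flux assay. 2 × 10^4 MV4;11 (WT, CARD8−/− or CASP1−/−) or OCI-AML2 cells in RPMI were given compound at 6.25 μM plus PI at 10 μM final. Fluorescence (Ex/Em 535/617 nm) was read every 5 min at 37 °C for 6 h, baseline-corrected to DMSO and normalized to the maximum response. n = 3.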
# [4] = Stability in human MV4-11 cells assessed as retention time of parent compound incubated for 24 hrs by LC/MS analysis; format: ADME, cell-based; conditions: mv4-11, 24 h
# Summary of the method: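 Compound was held in MV4;11 conditioned medium for 24 h at 37 °C, then LC/MS was run, recording the retention times of the parent ester and its free acid.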
# [5] = Drug metabolism of the compound in human MV4-11 cells assessed as de-esterified metabolite formation by LC-MS analysis; format: ADME, cell-based
Compound,Activity (MV4-11 [1]),Activity (MV4-11 [2]),Drug metabolism [3],Activity (OCI-AML2),Retention_time [4],Drug metabolism [5]
COC(=O)[C@@H]1CCCN1C(=O)[C@@H](O)[C@H](N)CC(C)C,28%,95%,Metabolite_Detected,–,–,–
COC(=O)[C@H](CC(C)C)NC(=O)[C@@H]1CCCN1C(=O)[C@@H](O)[C@H](N)CC(C)C,–,–,–,Active,2.82 min,Metabolite_Detected
